From ChEMBL document CHEMBL4513216, “Probing the Open Global Health Chemical Diversity Library for Multistage-Active Starting Points for Next-Generation Antimalarials” (ACS Infect Dis, 2020) come the findings set out here.

The nature of this series: Toxicity liver stage against HepG2, at 10uM. On the set-up: test concentration 10 uM, cell line HepG2-A16-CD81EGFP. The series is classed as cell-based. The settings on record: human, HepG2-A16-CD81EGFP cells; read-out: INHIBITION
In a few lines: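 Uninfected HepG2-A16-CD81EGFP cells, 3 × 10^3 per well, 1536-well, plated on prespotted compound at 10 μM final, parasite-free screening media added to match infected plates; puromycin 10 μM positive, DMSO 0.5% negative; run in parallel with 48 h PbLuc assay at 37 °C, 5% CO2; viability by CellTiter-Glo luminescence, normalized to controls.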

On to `COc1ccc(-c2nc(CN3CC(n4cc(C)cn4)C3)no2)cc1`, for which the cytotoxicity at 10 µM was -14.9%.

Regarding `CC(C)C1=NOC(c2nc(Cc3ccccc3)no2)C1` (stereo not given), the cytotoxicity at 10 µM was -3.94%. Under `CCS(=O)(=O)NC[C@]12COC[C@H]1CN(Cc1ccccn1)C2` stands -72.5%. Under `CCNc1ncc(C(=O)NCCc2ccc(C)c(C)c2)cn1` stands -5.1%; under `Cc1cc(C)n(C2CN(Cc3ccc(C(=O)N4CCCC4)cc3)C2)n1`, 1.89%; under `CCc1nc(N)nc(NCCC(=O)NC2CCCCC2)c1C`, -38.9%. For `CCCNC(=O)CSCc1ccc(S(=O)(=O)N(C)C)o1`, the cytotoxicity at 10 µM amounted to 9.8%. Under `NS(=O)(=O)c1cc(C(=O)N2CCCCC2)cs1` stands -0.174%; under `Cc1ccc(C(=O)NCCCS(=O)(=O)c2ccccc2)c(=O)[nH]1`, -4.97%. Under `COCCN1CCC(NCc2cccc(C)c2)C1` (stereo not given) stands 2.76%.

With `Cc1nc(NCc2ccc(C)o2)cc(C(=O)N2CCOCC2)n1`, the cytotoxicity at 10 µM is -2.03%.

With `CCOC(=O)CN1CCC2(CC1)CC(NC(=O)c1ccccn1)CO2` (stereo not given), the cytotoxicity at 10 µM was 2.17%. Under `Cc1ccc(C(=O)N2CCN(Cc3ccc(C#N)cc3)CC2)n1C` stands -9.65%. The figure for `CC(=O)N1CCC2(CC1)CC(N1CCOCC1)c1ccc(C)cc12` (stereo not given) is -137%; for `COc1c(CNCCC(=O)Nc2cccc(C)n2)c(C)nn1C` it is 12.6%; for `CC1(C)COCCN1C(=O)Cc1cc(Cl)c2c(c1)OCCO2` it is 1.54%. Under `Cc1ccc2oc(C(=O)N3CCC(C(=O)N4CCCC4)CC3)cc2n1` stands -1.35%; under `Cc1ccccc1C1(C(=O)NCCN2CCOCC2)CCOCC1`, -3.07%. On to `CN1[C@@H]2CC[C@H]1CN(c1nc(-c3ccncc3)nc3c1cnn3C)CC2`, for which the cytotoxicity at 10 µM amounted to 38.7%. With `CC(c1cccnc1)N(C)Cc1ccccn1` (stereo not given), the cytotoxicity at 10 µM is 0.423%. On to `CC(C)n1cnnc1CN(C)Cc1cnc(-c2ccco2)nc1`, for which the cytotoxicity at 10 µM worked out at 10.8%. The figure for `Cc1oc(-c2ccsc2)nc1CNCCn1cccn1` is -3.36%; for `CCc1ccc(OCCN(C)C(=O)c2ccncc2Cl)cc1` it is -2.91%. Under `Cc1ccc2nc(CN(Cc3ccc(C)o3)C(C)C)cc(=O)n2c1` stands 5.6%; under `Cn1cc(-c2cnc3n2CCC32CCN(S(=O)(=O)C3CC3)CC2)cn1`, -139%; under `CN(C)C(=O)c1nc2c(s1)CCCN2Cc1ccccc1`, 7.58%.

Consider `CC(C)NC(=O)c1cc2c(nc1N(C)C)CCN(S(=O)(=O)C1CC1)CC2`, for which the cytotoxicity at 10 µM was -149%.

For `O=S1(=O)CCC(n2nc(COc3ccccc3)nc2-c2cnccn2)C1` (stereo not given), the cytotoxicity at 10 µM is -4.64%. Under `O=C1NCC2=Nc3ccccc3NC(c3ccc(O)cc3)C12` (stereo not given) stands 3.63%.

As to `Cc1nc(CN2CCCN(CC(=O)Nc3ccncc3)CC2)no1`, the cytotoxicity at 10 µM is -7.03%. Regarding `O=C1CC2(CCN(c3nncs3)C2)CN1c1ccc2c(c1)OCCO2` (stereo not given), the cytotoxicity at 10 µM was 6.66%.

Regarding `c1cnc(-c2nc(CN3CCCN(Cc4cccs4)CC3)cs2)nc1`, the cytotoxicity at 10 µM was -7.66%.

On to `COc1cccc(-c2n[nH]c3c2CN(C(=O)c2cc(C)n(C)n2)CC3)c1`, for which the cytotoxicity at 10 µM was -0.159%. Under `Cc1nc(N(C)C)nc2c1COCC21CCN(C(=O)NC(C)C)C1` (stereo not given) stands -13%; under `O=C(Cn1ccc2ccc(Br)cc21)NCc1ccc(C(=O)O)cc1`, 6.46%. In the case of `O=C(CC1CCN(c2ncnc3cccc(F)c23)CC1)N1CCCC1`, the cytotoxicity at 10 µM was 7.28%. The figure for `CC(C)NC(=O)NCC(Cc1ccc(F)cc1)C(N)=O` (stereo not given) is 12.8%; for `Cc1nn(-c2ccccc2)c2nc(C(C)(C)CN3CCN(C)CC3)[nH]c12` it is -2.13%. The figure for `COCCN1CCC2(CC1)CC(COC)N(c1ncccn1)C2` (stereo not given) is -3.53%; for `O=C(CS(=O)(=O)Cc1ccc(Br)cc1F)Nc1cn[nH]c1` it is -9.2%.

On to `CCOC(=O)[C@]12CCCN(Cc3nccs3)C[C@H]1CN(CCOC)C2`, for which the cytotoxicity at 10 µM turned out to be 1.36%. For the compound `Cc1nc(C)n(CC2CCCN2Cc2cccc3c2OCCO3)n1` (stereo not given), the cytotoxicity at 10 µM is -3.33%. `Cc1csc(N2CCN(C(=O)Cc3ccc(C)s3)CC2)n1`: the cytotoxicity at 10 µM was -7.05%. On to `Cc1cnc2c(c1NCc1ccc3c(c1)OCO3)c(=O)n(C)c(=O)n2C`, for which the cytotoxicity at 10 µM amounted to 16.7%. Under `O=C(N1CCCC1)N1CCOCC2(C1)CN(c1ccccc1)C(=O)CO2` (stereo not given) stands 4.77%; under `Cn1cnc(S(=O)(=O)N2CCCc3c(F)cc(F)cc32)c1Cl`, 0.333%. In the case of `Cc1cccnc1NCCNC(=O)C1CCN(Cc2ccco2)CC1`, the cytotoxicity at 10 µM was -2.51%. As for `CCn1nc(C)c(C(=O)N2CCC(Nc3ccc(C)nn3)CC2)c1C`, the cytotoxicity at 10 µM is 4.13%. On to `Oc1nc(N2CCCC2)nc2nccc(-c3ccccn3)c12`, for which the cytotoxicity at 10 µM worked out at 1.36%. Consider `O=C1CCC(C(=O)N2CCOC(Cc3ccccc3Cl)C2)=NN1` (stereo not given), for which the cytotoxicity at 10 µM was -0.108%. In the case of `CC(C)n1[nH]c(=O)c2c1NC(=O)CC2c1ccc2ncccc2c1` (stereo not given), the cytotoxicity at 10 µM turned out to be 9.76%.

`COc1ccc(CN(C)[C@@H]2CN(C(=O)c3cccs3)C[C@H]2O)cc1`: the cytotoxicity at 10 µM was -0.619%. Take `O=C(c1cnc(-c2ccccc2)s1)N1CCOC2(CCCC2)C1`: the cytotoxicity at 10 µM is -1.52%. The figure for `O=C(c1ccc(-n2cccn2)nc1)N1CCCC(n2cccn2)C1` (stereo not given) is -4.75%; for `CCN1CCC[C@@H]1CNC(=O)c1cc(COc2ccccc2)[nH]n1` it is 0.635%. Under `Cc1nn(-c2ccccc2)c(C)c1CNC(=O)NC1CC(=O)N(C)C1` (stereo not given) stands -2.17%; under `COc1ccc(CC(=O)N2CC[C@@H]3NC(=O)CC[C@@H]32)cc1`, -1.89%; under `Cc1ccc(N2CC[C@H]3[C@@H]2CCC(=O)N3CCN2CCOCC2)nn1`, -3.18%. The figure for `CCCS(=O)(=O)N1C[C@H](N(C)Cc2ccco2)[C@@H]2OCCC[C@@H]21` is -78.4%; for `OC1(CN2CCCC2)COCCN(c2nccs2)C1` (stereo not given) it is -7.64%; for `Cc1noc(C)c1CNCC1CNc2ccnn2C1` (stereo not given) it is -2.72%. Regarding `CCOC(=O)c1coc(N2CCN(C(=O)c3cccc(OC)c3)CC2)n1`, the cytotoxicity at 10 µM came to 8.15%. `COCC(=O)NCCC(=O)N1CCN(S(=O)(=O)c2ccc(Br)cc2)CC1`: the cytotoxicity at 10 µM is -38.2%. For `N#CCCN(Cc1cccnc1)C(=O)c1ccc(OCC2CC2)cc1`, the cytotoxicity at 10 µM was -8.17%. Turning to `Cc1csc([C@@H]2C[C@@H]3CCN(C(=O)c4cccn4C)C[C@H]3O2)n1`, the cytotoxicity at 10 µM turned out to be 4.12%. Under `Cn1cc(C2CCCN2C(=O)CCn2ccc3ccccc32)cn1` (stereo not given) stands 8.84%. The figure for `N#Cc1cn(C2CC2)c(=O)n(CC(O)c2ccc(OC(F)F)cc2)c1=O` (stereo not given) is -2.22%; for `O=C(CSc1nnc2n1N=CN(c1ccccc1)C2)c1ccccc1` it is 9.11%; for `CC(C)NC(=O)CS(=O)(=O)Cc1coc(-c2ccc(F)cc2)n1` it is -6.6%. Under `CS(=O)(=O)Nc1cccc(CNC(=O)CCC(=O)c2cccs2)c1` stands 1.73%; under `Cc1oncc1C(=O)N1CCC(O)(CN2CCOCC2)C(C)(C)C1` (stereo not given), -5.26%; under `CCNc1cc2c(nn1)CCN(C(=O)C1CCc3ccccc31)C2` (stereo not given), 0.169%. As to `CC1COCCN1Cc1nc(-c2cccs2)no1` (stereo not given), the cytotoxicity at 10 µM is -7.79%.

In the case of `Cc1csc(CCNC(=O)C2CCCN(C3CCOCC3)C2)n1` (stereo not given), the cytotoxicity at 10 µM worked out at 3.01%. The figure for `CCOC(=O)[C@]12CCCN(Cc3cccs3)C[C@H]1CN(CCOC)C2` is 5.13%. Under `CC(NC(=O)CSCC#N)c1cccc(NC(=O)c2ccccc2)c1` (stereo not given) stands -1.79%; under `CC(NC(=O)NCCS(C)(=O)=O)c1ccc2c(c1)CCC(=O)N2` (stereo not given), 1.39%; under `O=C(CCC1CCN(C2Cc3ccccc3C2)CC1)NCC1CCCO1` (stereo not given), 7.36%.

For the compound `Cn1ccnc1CN(CCCO)C1CCCc2ccccc21` (stereo not given), the cytotoxicity at 10 µM is -6.91%.

With `Cn1ccnc1CNc1nccc(-c2ncnn2C)n1`, the cytotoxicity at 10 µM was -6.47%. The figure for `COc1ccc(S(=O)(=O)NCCCc2nnc3nc(C)cc(C)n23)cc1` is 5.05%; for `O=C1[C@H]2CN(C3CCOCC3)C[C@H]2CN1Cc1cccnc1` it is -127%. Under `Cc1noc(C(C)N2CCN(CCOCC(F)(F)F)CC2)n1` (stereo not given) stands -1.4%. With `Cc1nn(C)c(C)c1C1COCCN1C(=O)NC1CC1` (stereo not given), the cytotoxicity at 10 µM is 3.21%. The figure for `Cc1cc(NC2CCN(c3ccccc3)C2)n2ncnc2n1` (stereo not given) is 14.7%; for `CC(C)(C)n1ncc2c1NC(=O)CC2c1cccc(O)c1` (stereo not given) it is -6.36%; for `CC1CCN(S(=O)(=O)N2CCn3cccc3C2C)CC1` (stereo not given) it is -0.224%.

With `CCc1nc(C)c(CN2CCOC(CCCC(C)C)C2)[nH]1` (stereo not given), the cytotoxicity at 10 µM is -20%. The figure for `COCCC(=O)N1CCCC1c1nc(O)cc(-c2ccccn2)n1` (stereo not given) is -5.86%; for `c1cc(CNCc2ccnc(N3CCOCC3)c2)c2c(c1)OCCO2` it is -4.66%; for `CN(Cc1cscn1)C1CCN(C(=O)OC(C)(C)C)CC1` it is -3.76%. `Cc1ccccc1C(=O)N1CCO[C@H]2[C@H](OCCN(C)C)CC[C@@H]21`: the cytotoxicity at 10 µM was -2.95%.

For `COc1nc2c(cc1C(=O)N(C)Cc1n[nH]c3c1CCCC3)CCC2`, the cytotoxicity at 10 µM was -1.89%. As for `O=C(c1ccncc1)N1CC[C@@H]2CN(C3CCOCC3)CCO[C@@H]2C1`, the cytotoxicity at 10 µM is -110%.

For the compound `c1cncc(CN2CCn3cc(CN4CCCCC4)nc3C2)c1`, the cytotoxicity at 10 µM was -102%.
